{"source": "ChEMBL document CHEMBL4024793", "about": "“Development of Stem-Cell-Mobilizing Agents Targeting CXCR4 Receptor for Peripheral Blood Stem Cell Transplantation and Beyond” (J Med Chem, 2018)", "key": {"[1]": {"biological_target": "C-C chemokine receptor type 1 (Homo sapiens) (UniProt P32246)", "sequence (P32246 whole entry)": "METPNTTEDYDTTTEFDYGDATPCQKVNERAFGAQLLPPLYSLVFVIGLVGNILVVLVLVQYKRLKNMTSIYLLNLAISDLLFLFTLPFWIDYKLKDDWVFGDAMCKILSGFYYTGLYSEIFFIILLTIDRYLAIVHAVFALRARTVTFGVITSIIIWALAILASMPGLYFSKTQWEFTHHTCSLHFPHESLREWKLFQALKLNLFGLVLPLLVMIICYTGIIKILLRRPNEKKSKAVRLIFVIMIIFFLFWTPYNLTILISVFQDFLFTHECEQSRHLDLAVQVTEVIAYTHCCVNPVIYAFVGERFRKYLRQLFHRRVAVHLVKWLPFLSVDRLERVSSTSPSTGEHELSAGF", "assay": "Antagonist activity at human CCR1 expressed in CHOK1 cells assessed as inhibition of CCL3-induced cAMP accumulation at 10 uM preincubated for 30 mins followed agonist addition measured after 30 to 60 mins", "format": "functional, cell-based", "procedure,_shortened": "(§1)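 GPCR cAMP assay with a single test concentration of 10 μM; result expressed as percentage inhibition for each chemokine receptor.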"}, "[2]": {"biological_target": "C-X-C chemokine receptor type 3 (Homo sapiens) (UniProt P49682)", "sequence (P49682 whole entry)": "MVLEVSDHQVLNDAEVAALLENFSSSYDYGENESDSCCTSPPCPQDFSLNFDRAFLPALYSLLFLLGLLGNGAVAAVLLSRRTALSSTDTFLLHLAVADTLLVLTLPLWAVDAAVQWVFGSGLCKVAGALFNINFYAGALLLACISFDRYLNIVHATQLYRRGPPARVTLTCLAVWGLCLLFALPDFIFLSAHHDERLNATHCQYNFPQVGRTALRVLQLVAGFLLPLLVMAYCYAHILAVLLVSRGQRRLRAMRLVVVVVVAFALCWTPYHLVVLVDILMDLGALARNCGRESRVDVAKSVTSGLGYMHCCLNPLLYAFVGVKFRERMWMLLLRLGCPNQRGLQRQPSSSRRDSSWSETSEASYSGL", "assay": "Antagonist activity at human CXCR3 expressed in CHOK1 cells assessed as inhibition of CXCL11-induced cAMP accumulation at 10 uM preincubated for 30 mins followed agonist addition measured after 30 to 60 mins", "format": "functional, cell-based", "procedure,_shortened": "as §1"}, "[3]": {"biological_target": "C-X-C chemokine receptor type 4 (Homo sapiens, UniProt P61073)", "sequence (P61073 whole entry)": "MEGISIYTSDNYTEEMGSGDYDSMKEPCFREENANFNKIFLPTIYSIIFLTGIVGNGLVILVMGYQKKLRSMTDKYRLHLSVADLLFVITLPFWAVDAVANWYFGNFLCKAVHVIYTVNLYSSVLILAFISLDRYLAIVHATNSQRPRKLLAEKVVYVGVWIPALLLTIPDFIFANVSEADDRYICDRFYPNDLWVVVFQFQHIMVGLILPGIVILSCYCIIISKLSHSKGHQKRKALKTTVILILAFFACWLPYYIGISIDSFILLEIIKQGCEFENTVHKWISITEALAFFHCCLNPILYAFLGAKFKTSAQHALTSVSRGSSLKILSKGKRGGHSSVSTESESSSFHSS", "assay": "Antagonist activity at human CXCR4 expressed in CHOK1 cells assessed as inhibition of SDF1a-induced cAMP accumulation at 10 uM preincubated for 30 mins followed agonist addition measured after 30 to 60 mins", "format": "functional, cell-based", "procedure,_shortened": "as §1"}, "[4]": {"assay": "Cmax in C57BL/6 mouse at 6 mg/kg, sc measured up to 4 hrs post dose by LC-MS/MS analysis", "format": "ADME, organism-based", "set-up": "dose 6 mg/kg, route subcutaneous", "conditions": "in vivo", "procedure,_shortened": "(§2)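 Male C57BL/6 mice (23.4–25.4 g), quarantined one week, non-fasted, n = 3; single SC dose of 6 mg/kg in 100% saline. Blood taken by cardiac puncture at 0, 0.03, 0.08, 0.25, 1, 1.5, 2 and 4 h and stored at -80 °C. Plasma analysed by LC–MS/MS; parameters from non-compartmental analysis; mean ± SD.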"}, "[5]": {"assay": "AUC (0 to 4 hrs) in C57BL/6 mouse at 6 mg/kg, sc measured up to 4 hrs post dose by LC-MS/MS analysis", "format": "ADME, organism-based", "set-up": "dose 6 mg/kg, time < 4 hr, route subcutaneous", "conditions": "in vivo", "procedure,_shortened": "as §2"}, "[6]": {"system": "Mus musculus", "assay": "Induction hematopoietic stem cell mobilization in C57BL/6 mouse assessed as increase in CXCR4+ cells in blood at 35 mg/kg, sc measured after 2 hrs by APC-conjugated anti-CXCR4-staining based flow cytometry relative to vehicle control", "format": "functional", "procedure,_shortened": "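Male C57BL/6 mice, 8–10 weeks old, received SC doses escalating through 1, 6, 20, 35 and 50 mg/kg. Blood was drawn 2 h after dosing and labelled with APC-conjugated anti-CXCR4 (clone 2B11). CXCR4⁺ cells were counted by flow cytometry, at least 60,000 events per point. Mean ± SEM, n = 3 per group, t test against vehicle.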"}, "[7]": {"system": "Mus musculus", "assay": "Induction hematopoietic stem cell mobilization in C57BL/6 mouse assessed as increase in CXCR4+ cells in blood at 50 mg/kg, sc measured after 2 hrs by APC-conjugated anti-CXCR4-staining based flow cytometry relative to vehicle control", "format": "functional, organism-based", "procedure,_shortened": "(§3)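 Male C57BL/6 mice, 8–10 weeks old, given a single SC injection at escalating doses of 1, 6, 20, 35 and 50 mg/kg. Blood collected 2 h later and stained with antibodies including APC-anti-CXCR4. CXCR4⁺ cells counted by flow cytometry, at least 60,000 events per sample. n = 3 per group; mean ± SEM; t test against vehicle.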"}, "[8]": {"system": "Mus musculus", "assay": "Induction of hematopoietic stem cell mobilization in C57BL/6 mouse assessed as increase in CFU-GM colonies from PBMC at 35 mg/kg, sc administered on day 5 post 100 ug/kg/day G-CSF addition for 4 days measured after 2 hrs post compound dose by colony forming assay relative to AMD3100", "format": "functional", "procedure,_shortened": "(§4)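 Male C57BL/6 mice given G-CSF 100 µg/kg SC daily for 4 days. On day 5, G-CSF was co-injected SC with compound. Heparinized blood taken 2 h later; PBMCs isolated and cultured in methylcellulose medium for 10–14 days. CFU-GM colonies (aggregates of ≥50 cells) counted under an inverted microscope. Mean ± SEM, 8–12 mice per group, t test.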"}, "[9]": {"biological_target": "Muscarinic acetylcholine receptor M2 (Homo sapiens) (UniProt P08172)", "sequence (P08172 whole entry)": "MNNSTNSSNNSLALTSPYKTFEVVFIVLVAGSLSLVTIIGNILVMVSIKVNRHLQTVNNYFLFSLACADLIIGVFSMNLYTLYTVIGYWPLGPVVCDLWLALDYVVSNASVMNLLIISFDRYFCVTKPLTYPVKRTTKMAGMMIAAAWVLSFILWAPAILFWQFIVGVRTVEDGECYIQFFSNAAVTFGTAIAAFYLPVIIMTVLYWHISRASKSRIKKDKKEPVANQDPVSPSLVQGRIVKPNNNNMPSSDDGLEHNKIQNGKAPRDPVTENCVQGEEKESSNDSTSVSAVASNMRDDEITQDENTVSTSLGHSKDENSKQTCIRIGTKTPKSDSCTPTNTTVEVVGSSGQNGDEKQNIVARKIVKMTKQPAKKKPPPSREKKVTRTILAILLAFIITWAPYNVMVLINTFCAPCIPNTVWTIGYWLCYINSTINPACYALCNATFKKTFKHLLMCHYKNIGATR", "assay": "Displacement of [3H]AF-DX 384 from recombinant human Muscarinic M2 receptor at 10 uM after 60 mins by scintillation counting"}, "[10]": {"biological_target": "Voltage-gated inwardly rectifying potassium channel KCNH2 (Homo sapiens, UniProt Q12809)", "sequence (Q12809 whole entry)": "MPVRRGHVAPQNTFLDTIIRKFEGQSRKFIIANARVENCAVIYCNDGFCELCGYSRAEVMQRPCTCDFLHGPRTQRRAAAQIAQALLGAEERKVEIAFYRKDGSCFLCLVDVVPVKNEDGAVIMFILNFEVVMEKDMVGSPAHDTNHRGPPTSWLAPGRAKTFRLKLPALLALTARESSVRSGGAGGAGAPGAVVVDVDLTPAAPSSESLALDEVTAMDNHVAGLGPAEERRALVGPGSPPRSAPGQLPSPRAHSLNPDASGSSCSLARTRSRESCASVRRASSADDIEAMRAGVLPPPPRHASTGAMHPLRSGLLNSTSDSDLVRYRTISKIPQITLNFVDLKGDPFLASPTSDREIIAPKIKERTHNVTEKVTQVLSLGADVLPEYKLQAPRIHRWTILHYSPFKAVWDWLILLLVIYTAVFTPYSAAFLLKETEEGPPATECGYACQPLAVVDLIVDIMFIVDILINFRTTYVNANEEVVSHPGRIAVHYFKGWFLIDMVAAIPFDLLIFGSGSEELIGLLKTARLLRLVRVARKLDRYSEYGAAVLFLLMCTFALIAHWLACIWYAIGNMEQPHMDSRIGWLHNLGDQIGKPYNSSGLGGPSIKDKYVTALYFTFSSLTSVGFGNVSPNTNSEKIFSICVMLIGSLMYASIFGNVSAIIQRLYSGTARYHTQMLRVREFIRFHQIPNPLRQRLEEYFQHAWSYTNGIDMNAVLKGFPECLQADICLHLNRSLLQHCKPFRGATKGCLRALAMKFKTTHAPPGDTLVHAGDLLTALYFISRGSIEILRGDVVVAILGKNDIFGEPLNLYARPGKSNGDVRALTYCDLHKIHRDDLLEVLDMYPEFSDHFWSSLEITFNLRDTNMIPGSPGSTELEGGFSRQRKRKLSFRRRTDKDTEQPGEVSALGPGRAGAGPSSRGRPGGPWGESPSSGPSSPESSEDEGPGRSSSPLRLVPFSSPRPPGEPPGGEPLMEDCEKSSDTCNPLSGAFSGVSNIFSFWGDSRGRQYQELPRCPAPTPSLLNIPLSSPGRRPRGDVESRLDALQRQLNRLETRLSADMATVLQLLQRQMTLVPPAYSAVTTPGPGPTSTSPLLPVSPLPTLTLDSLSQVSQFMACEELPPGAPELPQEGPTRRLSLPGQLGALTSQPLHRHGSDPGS", "assay": "Inhibition of human ERG expressed in CHO cells up to 100 uM by automated patch-clamp assay", "format": "cell-based", "procedure,_shortened": "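hERG liability examined by patch-clamp at concentrations up to 100 μM.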"}, "[11]": {"biological_target": "Cytochrome P450 3A4 (Homo sapiens, UniProt P08684)", "sequence (P08684 whole entry)": "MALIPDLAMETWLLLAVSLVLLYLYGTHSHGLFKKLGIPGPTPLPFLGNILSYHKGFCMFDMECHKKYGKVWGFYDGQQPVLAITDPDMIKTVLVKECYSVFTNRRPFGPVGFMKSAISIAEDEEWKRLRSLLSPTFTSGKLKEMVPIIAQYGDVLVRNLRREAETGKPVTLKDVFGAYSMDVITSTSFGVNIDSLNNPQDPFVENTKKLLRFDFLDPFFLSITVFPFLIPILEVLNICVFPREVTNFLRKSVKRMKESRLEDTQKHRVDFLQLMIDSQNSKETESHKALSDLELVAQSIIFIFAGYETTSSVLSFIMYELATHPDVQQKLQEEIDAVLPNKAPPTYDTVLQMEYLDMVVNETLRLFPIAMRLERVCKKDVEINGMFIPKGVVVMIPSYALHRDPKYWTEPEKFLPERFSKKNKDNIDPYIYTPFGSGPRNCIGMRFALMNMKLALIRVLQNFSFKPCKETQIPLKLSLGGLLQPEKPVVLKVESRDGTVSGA", "assay": "Inhibition of human liver microsomal CYP3A4", "format": "ADME"}, "[12]": {"system": "Mus musculus", "assay": "In vivo antagonist activity at CXCR4 in C57BL/6 mouse assessed as induction of neutrophils molization at 35 mg/kg, sc measured after 2 hrs relative to AMD3100", "format": "functional", "set-up": "scale not given: the % may be the effect or the level left", "procedure,_shortened": "(§5)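 C57BL/6 mice given a single SC injection at 6 or 35 mg/kg. Blood collected 2 h after dosing and analysed for total white blood cells, neutrophils, lymphocytes and monocytes.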"}, "[13]": {"system": "Mus musculus", "assay": "In vivo antagonist activity at CXCR4 in C57BL/6 mouse assessed as induction of lymphocytes molization at 35 mg/kg, sc measured after 2 hrs relative to AMD3100", "format": "functional", "set-up": "scale not given: the % may be the effect or the level left", "procedure,_shortened": "as §5"}, "[14]": {"system": "Mus musculus", "assay": "In vivo antagonist activity at CXCR4 in C57BL/6 mouse assessed as induction of lymphocytes molization at 35 mg/kg, sc measured after 2 hrs relative to untreated control", "format": "functional"}, "[15]": {"system": "Mus musculus", "assay": "In vivo antagonist activity at CXCR4 in C57BL/6 mouse assessed as induction of monocytes molization at 35 mg/kg, sc measured after 2 hrs relative to untreated control", "format": "functional"}, "[16]": {"system": "Rattus norvegicus", "assay": "Renal toxicity in Sprague-Dawley rat assessed as effect on kidney size at 50 mg/kg/day, sc administered for 14 days relative to control", "format": "organism-based", "conditions": "in vivo, 336 h", "procedure,_shortened": "(§6)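 Non-GLP 14-day repeated-dose study in SD rats given 50 mg/kg/day SC. Major organs (liver, kidney, lung, heart) compared with vehicle for size, weight and colour. Blood analysed for hematological and biochemical parameters.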"}, "[17]": {"system": "Rattus norvegicus", "assay": "Cardiotoxicity in Sprague-Dawley rat assessed as effect on heart size at 50 mg/kg/day, sc administered for 14 days relative to control", "format": "toxicity, organism-based", "conditions": "in vivo, 336 h", "procedure,_shortened": "as §6"}, "[18]": {"system": "Rattus norvegicus", "assay": "Hepatotoxicity in Sprague-Dawley rat assessed as effect on liver weight at 50 mg/kg/day, sc administered for 14 days relative to control", "format": "toxicity, organism-based", "conditions": "in vivo, 336 h", "procedure,_shortened": "as §6"}, "[19]": {"system": "Rattus norvegicus", "assay": "Renal toxicity in Sprague-Dawley rat assessed as effect on kidney weight at 50 mg/kg/day, sc administered for 14 days relative to control", "format": "organism-based", "conditions": "in vivo, 336 h", "procedure,_shortened": "as §6"}, "[20]": {"system": "Mus musculus", "assay": "Induction hematopoietic stem cell mobilization in sc dosed C57BL/6 mouse assessed as increase in CXCR4+ cells in blood measured after 2 hrs by APC-conjugated anti-CXCR4 -staining based flow cytometry relative to vehicle control", "format": "functional", "conditions": "C57BL/6, sc, read-out: MED", "procedure,_shortened": "as §3"}, "[21]": {"system": "Mus musculus", "assay": "Induction of hematopoietic stem cell mobilization in C57BL/6 mouse assessed as increase in CFU-GM colonies from PBMC at 6 mg/kg, sc administered on day 5 post 100 ug/kg/day G-CSF addition for 4 days measured after 2 hrs post compound dose by colony forming assay relative to G-CSF alone", "format": "functional", "procedure,_shortened": "as §4"}, "[22]": {"system": "Rattus norvegicus", "assay": "Toxicity in Sprague-Dawley rat assessed as effect on hematology parameters at 50 mg/kg/day, sc administered for 14 days relative to control", "format": "organism-based", "conditions": "in vivo, 336 h", "procedure,_shortened": "as §6"}, "[23]": {"system": "Rattus norvegicus", "assay": "Toxicity in Sprague-Dawley rat assessed as effect on biochemistry parameters at 50 mg/kg/day, sc administered for 14 days relative to control", "format": "organism-based", "conditions": "in vivo, 336 h", "procedure,_shortened": "as §6"}}, "note": "Calls of active or inactive are those of the source. The calls are words filed in the database; no cut-off is given here."}
{"compound": "Cc1cc(NC2CCN(C(=O)CCNCC(=O)O)CC2)nc(NCc2cn(CCCNCCCNC3CCCCC3)nn2)n1", "values": [{"measurement": "Efficacy", "setting": "[1]", "value": -1.2, "unit": "%"}, {"measurement": "Efficacy", "setting": "[2]", "value": -7.6, "unit": "%"}, {"measurement": "Efficacy", "setting": "[3]", "value": 73.4, "unit": "%"}, {"measurement": "Cmax", "setting": "[4]", "value": 16400, "unit": "ng/mL"}, {"measurement": "AUC(0-t) at 4 h", "setting": "[5]", "value": 13500, "unit": "ng·h/mL"}, {"measurement": "fold change (FC)", "setting": "[6]", "value": 3}, {"measurement": "Activity", "setting": "[7]", "value": "inactive"}, {"measurement": "fold change (FC)", "setting": "[8]", "value": 1.6}, {"measurement": "inhibition", "setting": "[9]", "value": 70, "unit": "%"}, {"measurement": "inhibition (INH)", "setting": "[10]", "value": "Not Active"}, {"measurement": "IC50", "setting": "[11]", "value": "> 100", "unit": "µM"}, {"measurement": "Activity", "setting": "[12]", "value": "30 - 50%"}, {"measurement": "Activity", "setting": "[13]", "value": "30 - 50%"}, {"measurement": "fold change (FC)", "setting": "[14]", "value": "2 - 4"}, {"measurement": "fold change (FC)", "setting": "[15]", "value": "2 - 4"}, {"measurement": "Activity", "setting": "[16]", "value": "Non-Toxic"}, {"measurement": "Activity", "setting": "[17]", "value": "Non-Toxic"}, {"measurement": "Activity", "setting": "[18]", "value": "Non-Toxic"}, {"measurement": "Activity", "setting": "[19]", "value": "Non-Toxic"}, {"measurement": "minimal effective dose", "setting": "[20]", "value": 6, "unit": "mg/kg"}, {"measurement": "fold change (FC)", "setting": "[21]", "value": 5.3}, {"measurement": "Activity", "setting": "[22]", "value": "Non-Toxic"}, {"measurement": "Activity", "setting": "[23]", "value": "Non-Toxic"}]}
